Assay outcomes: PubChem BioAssay, several laboratories
Rows were chosen to be rich in hits. Some 2.3% of all compounds tested hit in one or more screens of this group.
NR2E3 ag-1: human photoreceptor-specific nuclear receptor agonism | 0.35% of 360,000 active | AID 602229 | Q9Y5X4 | inhibition of corepressor binding, % at 3.98 µM | CHO-S Gal4-NCOR/VP16-NR2E3 two-hybrid, luciferase;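 active = inhibition above the mean of all tested compounds plus 3 SD, cut at about 70% in these data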;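 note: 0% = DMSO with NR2E3 transfected cells and 100% = cells lacking NR2E3 construct; higher means lower luciferase signal from less NR2E3 corepressor binding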
CHT block: human CHT choline transport inhibition | 0.86% of 310,000 active | CHT-expressing cells, membrane potential dye, choline response; hits give low values | Q9GZV3 | B-score at 10 µM | AID 488975;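 active = B-score over 3 SD under the library average, and starting fluorescence ratio not unusually high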;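 note: choline stimulus applied at its EC90 after an EC20 pre-addition; B-score computed on integrated fluorescence ratio after choline addition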
Target sequence (Q9GZV3 whole entry, looked up): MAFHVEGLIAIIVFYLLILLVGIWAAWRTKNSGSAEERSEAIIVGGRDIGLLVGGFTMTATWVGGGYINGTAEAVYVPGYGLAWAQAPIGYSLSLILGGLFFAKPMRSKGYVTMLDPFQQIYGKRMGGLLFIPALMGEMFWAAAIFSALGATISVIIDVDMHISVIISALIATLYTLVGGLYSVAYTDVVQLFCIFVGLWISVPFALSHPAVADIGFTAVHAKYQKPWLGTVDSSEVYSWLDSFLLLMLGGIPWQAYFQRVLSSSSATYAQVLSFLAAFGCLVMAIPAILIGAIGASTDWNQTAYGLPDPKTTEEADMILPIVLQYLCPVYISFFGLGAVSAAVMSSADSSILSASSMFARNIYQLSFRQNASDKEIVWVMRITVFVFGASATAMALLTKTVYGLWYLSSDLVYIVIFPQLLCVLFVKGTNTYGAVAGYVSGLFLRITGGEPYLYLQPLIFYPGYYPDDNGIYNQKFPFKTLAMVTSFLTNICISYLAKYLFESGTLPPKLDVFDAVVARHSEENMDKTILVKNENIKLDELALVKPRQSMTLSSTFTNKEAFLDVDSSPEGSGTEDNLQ
COUP-TFII inh: NR2F2 (human) inhibition, primary screen; P24468; HEK293T NGFI-A luciferase reporter, luminescence; inhibition, % at 8.6 µM; 0.7% of 370,000 active;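 active = inhibition above a per-plate cutoff, mean inhibition of test wells between control levels plus 3 SD, cut at about 38% in these data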;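 note: cells cotransfected with COUP-TFII expression vector driving the NGFI-A reporter; 0% = median of COUP-TF2 test wells and 100% = reporter-only cells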
GalR3 antagonist: blocks the human galanin receptor 3 | AID 651719 | HEK293 GalR3-CNG cAMP membrane potential fluorescence; galR3 body fused to GalR1 C-terminus | 0.44% of 360,000 active | O60755 | inhibition, % at 3 µM;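 active = inhibition above the screen-wide average plus 3 SD, cut at about 13% in these data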;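 note: forskolin and galanin both at EC90 stimulate the cells; cAMP rise reported by CNG channel membrane potential dye signal; 0% = forskolin plus galanin with DMSO and 100% = forskolin alone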
CHT allo act: human CHT allosteric activation. 0.49% of 310,000 active. Q9GZV3. B-score at 10 µM. CHT-expressing cells, membrane potential dye, choline EC20; hits give high values; LV-AA mutant CHT in HEK293 cells;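 active = initial fluorescence not abnormally high and integrated response B-score, plate-corrected, over 3 SD above library mean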
NR2E3 ag-2: agonists of human nuclear receptor NR2E3. Q9Y5X4. GST-NR2E3/biotin-RetCOR TR-FRET, 1536-well. inhibition of corepressor binding, % at 4.78 µM. 0.12% of 320,000 active;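 active = percent inhibition above the cutoff of mean plus 3 SD of all tested compounds, set per screening campaign, cut at about 20% in these data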;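 note: 0% = DMSO wells and 100% = biotin wells as full block of FRET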
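System: GST-tagged NR2E3 plus biotinylated RetCOR corepressor; Amount: 1.35 nM GST-tagged NR2E3 final; Dosing: single nominal compound dose of 4.8 µM; Schedule: 5 h incubation at 4 °C; Technique: TR-FRET with europium anti-GST and streptavidin-D2, 340 nm excitation; Controls: biotin wells as high control, 0.6% DMSO wells as low control.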
CHT inh conf: human CHT inhibition, confirmatory screen; CHT activity remaining % of control (hits give low values), % at 10 µM; shares compounds with CHT block; CHT-expressing cells, choline membrane potential dye; LV-to-AA substituted CHT, HEK293 cells; 70% of 2,400 active;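 active = choline transporter activity left, mean of duplicates at 10 µM, below buffer-only control mean minus 3 SD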;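 note: depolarization triggered by choline at its EC90 following an EC20 pre-addition; 0% = hemicholinium-3 full block and 100% = buffer-only control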
HEK293 MPD ctr: counter-screen for CHT inhibitors: effect in parental HEK293 cells. shares compounds with CHT block. membrane potential dye, choline response; active = decrease or increase beyond buffer ±3SD. membrane potential ratio readout (active if shifted either direction beyond buffer ±3SD; no single direction) at 10 µM. 4% of 2,400 active. AID 493222;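 note: parental cells lack the transporter so any hit is non-specific; ratio is peak minus trough fluorescence over baseline after EC90 choline challenge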
Starred values were filed as active, the others as inactive; i = inactive; · = not tested or not shown.

SMILES	NR2E3 ag-1	CHT block	COUP-TFII inh	GalR3 antagonist	CHT allo act	NR2E3 ag-2	CHT inh conf	HEK293 MPD ctr
Cc1ccc(S(=O)(=O)N(C)[C@H]2C[C@H]3c4cc(-c5ccccc5C)ccc4CCN3C[C@H]2[C@H](C)O)cc1	·	·	2.5	·	·	·	·	·
CCOC(=O)c1csc(NC(=O)C2CCCN(S(=O)(=O)c3cc(OC)ccc3OC)C2)n1 (stereo not given)	·	·	3.4	·	·	·	·	·
CCn1cc(C(=O)NCCCN2CCN(C)CC2)c(=O)c2cc(S(=O)(=O)N3CCc4ccccc4C3)ccc21	4.7	-9.07*	-12.5	-5.8	i	1.8	i	i
CC1CCCC(C)N1CCCNC(=O)c1ccc2c(c1)NC(=O)c1ccccc1S2 (stereo not given)	-1.4	-5.24*	4.6	1.5	i	-2.6	39.7%*	i
Cc1ccc2nc(-c3ccc(NC(=O)CSc4nnc(-c5cc(C)[nH]n5)n4N)cc3)sc2c1	·	·	-38.4	·	·	·	·	·
COC(=O)[C@]12C[C@H](CC(=O)NCc3cccs3)C(=O)N(Cc3ccco3)C1=C[C@H](C1CCCC1)O[C@@H]2C	·	·	0.4	·	·	·	·	·
COC(=O)C1CN(Cc2cn(Cc3ccc(C)cc3)nn2)CCS(=O)(=O)N1Cc1ccc(OC)cc1 (stereo not given)	·	·	13.9	·	·	·	·	·
O=C1CCC[C@H]2C[C@H](NCc3ccc(Cl)c(Cl)c3)CC[C@]23CCCN13	·	·	8.1	·	·	·	·	·
CC(=O)Nc1ccc(S(=O)(=O)Nc2nc3ccccc3nc2Nc2ccc(N)cc2)cc1	-16.6	-5.05*	2.3	3.7	i	-0.4	66.9%*	i
COc1ccc(C2CC(=O)Oc3c(C(CCN4CCCCC4)c4ccc(N(C)C)cc4)c(OC)cc(OC)c32)cc1 (stereo not given)	-10.8	-5.9*	-9.3	-5.5	i	4.4	47.2%*	i
CCOC(=O)Cc1c(Cl)c2ccccc2[nH]c1=O	-12.7	i	-23.3	-2.9	i	2.2	·	·
CCCCc1cc(=O)oc2cc(C)cc(O)c12	11.4	i	10.1	-6.8	i	2.0	·	·
COc1ccccc1NS(=O)(=O)c1ccc(N/N=C/C=C/c2ccccc2[N+](=O)[O-])c([N+](=O)[O-])c1	3.8	i	1.0	-1.3	i	-0.4	·	·
Cc1sc(NC(=O)c2ccco2)nc1-c1ccccc1	-119.3	-9.22*	-26.5	-7.3	i	7.4	53.2%*	i
CC(C)(C)C(=O)NC(NC(=O)C(C)(C)C)c1ccc([N+](=O)[O-])cc1	-38.4	i	15.3	0.1	i	-1.9	·	·
Cc1cc2n(n1)C(c1ccc3c(c1)OCO3)Nc1c(C)cccc1-2 (stereo not given)	-23.5	-5.08*	3.5	-4.8	i	-1.8	i	i
CC(=O)NC(CC(=O)NCCN1C(=O)S/C(=C\c2ccccc2)C1=O)c1ccccc1 (stereo not given)	13.3	-5.66*	8.2	-3.7	i	-0.8	57.2%*	i
O=C(OCc1ccccc1)N1CCC2CC1c1ccc(N3CCN(Cc4ccccc4)CC3)cc12 (stereo not given)	·	·	-23.7	-6.2	·	·	·	·
COc1ccc(C)cc1NC(=O)CN1CCN(c2ccccc2F)CC1	0.5	-4.99*	4.5	-2.4	i	2.3	i	i
COc1ccc(C2C3=C(CC(C)(C)CC3=O)Nc3n[nH]c(C)c32)cc1 (stereo not given)	-2.5	-7.56*	6.9	-0.7	i	1.0	i	i
CC1=C/C(=N\OS(=O)(=O)c2ccccc2)C(C)=CC1=O	34.2	-5.95*	·	·	i	-1.4	49.8%*	i
CN(Cc1nc(-c2cccnc2)no1)S(=O)(=O)c1ccc(Br)cc1	21.2	-5.66*	11.5	0.6	i	11.9	61.9%*	i
CC(C)c1cc(C(C)C)c(S(=O)(=O)N2CCC(C(=O)NCC3COCCO3)CC2)c(C(C)C)c1 (stereo not given)	·	·	18.2	·	·	·	·	·
Cc1noc(/C=C/c2cccs2)c1S(=O)(=O)N1CCC(C(=O)NCCCN2CCCC(C)C2)CC1 (stereo not given)	-25.4	i	-14.9	-8.3	i	1.5	i	i
NC(N)=Nc1nc(C2COc3ccccc3O2)cs1 (stereo not given)	-132.4	-8.76*	-46.6	-2.4	i	3.5	46.4%*	i
SMILES	NR2E3 ag-1	CHT block	COUP-TFII inh	GalR3 antagonist	CHT allo act	NR2E3 ag-2	CHT inh conf	HEK293 MPD ctr
Cc1cccc(C)c1NC(=O)C1CCN(c2ncccn2)CC1	·	·	1.8	·	·	·	·	·
Cc1ccccc1C(=O)OC(C)CN1CCN(C)CC1 (stereo not given)	-30.5	-6.11*	-4.7	5.0	i	-0.7	46.1%*	i
COc1cc(C(=O)NC2CCCCN(Cc3ccc(Cl)cc3)C2=O)cc(OC)c1OC (stereo not given)	·	·	11.3	·	·	·	·	·
CC(C)c1c(C(=O)N/N=C/c2cccc(OCc3ccc(F)cc3)c2)nnn1-c1nonc1N	-20.9	-6.63*	-12.3	-2.0	i	-3.5	68.0%*	i
CC1CCCN(CCCNC(=O)c2cn(C)c3ccc(S(=O)(=O)N(C)C4CCCCC4)cc3c2=O)C1 (stereo not given)	-10.2	i	-7.0	-0.9	i	2.6	·	·
COc1ccc(Cn2cc(CN3CC=CS3(=O)=O)nn2)cc1	·	·	-29.6	·	·	·	·	·
Cc1ccc(N=Cc2cc(Cc3ccccc3Cl)cc([N+](=O)[O-])c2O)c(O)c1	4.8	-7.81*	·	·	i	-3.5	64.1%*	i
O=C(NCc1cccnc1)c1ccc(COc2ccccc2Cl)o1	-10.9	-5.36*	7.0	-6.6	i	-0.2	58.3%*	i
COc1ccc(Cc2noc(CN(C)CC(O)c3ccccc3)n2)cc1OC (stereo not given)	-12.9	-5.66*	-3.1	-2.4	i	-0.2	i	i
O=C(NNC(=O)c1ccccc1-c1ccccc1C(=O)O)c1ccccc1	-14.8	i	6.8	-4.2	i	1.4	·	·
Cc1c(C#N)c(NC(=O)CCl)n(Cc2cccs2)c1C	22.5	-6.13*	-5.1	0.6	i	1.4	i	i
O=S(=O)(Nc1nc2ccccc2nc1Cl)c1cccc(C(F)(F)F)c1	-15.5	-5.2*	10.3	-7.6	i	13.0	i	i
O=C1Nc2ccc(F)cc2C12Nc1ccccc1-c1nnc(SCc3ccccc3Cl)nc1O2 (stereo not given)	-23.8	-6.11*	-19.6	2.4	i	-1.3	i	i
CC1=C(C(=O)Nc2cccc(C(=O)NC3CCCCC3C)c2)SCCO1 (stereo not given)	-11.5	i	-7.9	-8.3	i	1.7	46.4%*	i
Cc1ccc(NS(=O)(=O)c2cccc(C(=O)NCC(c3ccco3)N3CCCCC3)c2)cc1 (stereo not given)	6.6	-13.2*	-5.6	-7.1	i	0.7	2.4%*	i
COC(=O)[C@@]12CCCCC=C1N(CCc1ccc(Cl)cc1)C(=O)[C@H]2CC(=O)NCc1cccc(C(F)(F)F)c1	·	·	-7.7	·	·	·	·	·
O=C(Nc1ccc2c(c1)OCCO2)c1ccc(S(=O)(=O)N2CCCCC2)cc1	-41.0	-6.06*	-21.2	-5.7	i	3.4	i	i
COc1ccc(Cn2ccc3ccc(-c4ccc5ccn(Cc6cccc(F)c6)c5c4)cc32)cc1	·	·	-0.6	·	·	·	·	·
COc1ccc(C(=O)O/N=C(\N)c2ccccc2)cc1	-153.3	i	-45.8	-10.6	i	-4.0	·	·
